Results on ten molecules are retold here after ChEMBL document CHEMBL1121770, “Substituted imidazo[2,3-alpha]pyridine-2-carbamate anthelmintics” (1981).

Format in all cases: functional
The subject of test [1] is Mus musculus. The test can be described thus: Compound was administered at 62.5 p.p.m. in the diet of mice, for percent reduction of Nematospiroides dubius in mice. The essentials:
(§1)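 Mouse infection test run by Baker's method, three mice per treated group. Worm counts are averaged per mouse, and percent reduction is derived from them. Reductions below 20% are recorded as 0.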

The subject of test [2] is Mus musculus. The test can be described thus: Compound was administered at 125 p.p.m. in the diet of mice, for percent reduction of Nematospiroides dubius in mice. The procedure, abridged:
as §1

Test [3] relates to Mus musculus. Nature of the test: Compound was administered at 500 p.p.m. in the diet of mice, for percent reduction of Nematospiroides dubius in mice. The procedure, abridged:
as §1

The subject of test [4] is Mus musculus. The test can be described thus: Compound was administered at 1000 p.p.m. in the diet of mice, for percent reduction of Nematospiroides dubius in mice. The procedure, abridged:
as §1

Test [5] has as its system Mus musculus. Nature of the test: Compound was administered at 250 p.p.m. in the diet of mice, for percent reduction of Nematospiroides dubius in mice. The procedure, abridged:
as §1

As for `COC(=O)Nc1cn2cc(C(Cl)=C(Cl)Cl)ccc2n1`, the Reduction in test [1] and in test [2] was 94% in each case.
Take `COC(=O)Nc1cn2ccccc2n1`: the Reduction in test [3] is listed as 0%; in test [4], 54%.
Take `COC(=O)Nc1cn2cc(Sc3ccccc3)ccc2n1`: the Reduction in test [5] turned out to be 98%; in test [3], 100%; in test [1], 0%; in test [2] it was 38%.
`COC(=O)Nc1cn2cc([S+]([O-])c3ccccc3)ccc2n1` (centres undefined): the Reduction is given as 35% in test [1] and 100% in test [2].
In the case of `CCCSc1ccc2nc(NC(=O)OC)cn2c1`, the Reduction in test [5] was determined as 100%; in test [1] it was 0%; in test [2], 74%.
The corresponding values for `CCCOc1ccc2nc(NC(=O)OC)cn2c1` are 74%, 0% and 44%.
Turning to `COC(=O)Nc1cn2cc(C(=O)c3ccccc3)ccc2n1`, the Reduction in test [3] and in test [4] was 0% throughout.
As to `COC(=O)Nc1nc2cc(C(Cl)=C(Cl)Cl)ccc2[nH]1`, the results for the Reduction in test [5], in test [1] and in test [2] were 99%, 57% and 69%, respectively.
With `CC(C)OC(=O)Nc1ccc2[nH]c(-c3cscn3)nc2c1` [CAMBENDAZOLE], the Reduction in test [5] is given as 73%; in test [3], 100%; in test [1], 0%; in test [2], 0%.
For the molecule `c1ccc2[nH]c(-c3cscn3)nc2c1` [THIABENDAZOLE], the Reduction in test [5] is 26%; in test [3], 86%; in test [4] it was 100%; in test [2], 0%.
